Results gathered from unrelated publications.
Each line is one published result; the experiments were not run side by side.
Target: Serine/threonine-protein kinase SIK3 (SIK3, Homo sapiens, UniProt Q9Y2K2)

The remaining binding of `CN(C)C(=O)Cn1cc(-c2nc(C3(c4ccc(-c5cnc(N)nc5)cc4)CC3)no2)cn1` is reported as 100% (cell-free assay; competition with immobilised ligand; 1 µM).
For `O=C(c1ccc(Nc2nccc(-c3cc4ccccc4s3)n2)cc1)N1CCC(N2CCCC2)CC1`, the remaining binding was 65% (binding; competition with immobilised ligand; 1 µM).
`COc1cnc(Nc2cccc(S(N)(=O)=O)c2)nc1N1CCN(c2ccccc2)C(=O)C1` gave a remaining binding of 90% (binding; competition with immobilised ligand; 1 µM).
For `C[C@H](c1ccc(F)cc1)N(Cc1cccc(C(=O)O)c1)C(=O)c1cnc2ccccc2c1`, the remaining binding was 80% (cell-free assay; competition with immobilised ligand; 1 µM).
For `COc1ncc2cc3ccccc3nc2c1C#N`, the remaining binding was 88% (cell-free assay; competition with immobilised ligand; 5 µM).
`O=C(c1ccc(Nc2ncc(Cl)c(-c3cc4ccccc4s3)n2)cc1)N1CCC(N2CCCC2)CC1` has a remaining binding of 98% (binding; competition with immobilised ligand; 1 µM).
`c1cnn2ncc(-c3ccnc(N4CCC45COC5)n3)c2c1` has a remaining binding of 70% (binding; 1 µM).
With `O=C(O)[C@H]1[C@H](Cn2nnc3ccccc3c2=O)CC[C@@H]1C(=O)c1ccc(OCCC2CCOCC2)cc1` the remaining binding was 61% (cell-free assay; competition with immobilised ligand; 1 µM).
`O=C(NCCCN1CCOCC1)c1ccc(Nc2nccc(-c3cc4ccccc4s3)n2)cc1` gave a remaining binding of 95% (binding; competition with immobilised ligand; 1 µM).
With `CNC(=O)[C@@H]1CC[C@@H](n2c(-c3ccc4cnccc4c3)nc3ccc(C(=O)NCc4cccc(C(N)=O)c4)cc32)C1` the remaining binding was 88% (binding; competition with immobilised ligand; 1 µM).
`C[C@@H]1CCN(c2nccc(-c3cnn4ncccc34)n2)C1` has a remaining binding of 31% (binding; 1 µM).
With `Nc1ncc2c(n1)-c1c([nH]c3ccc(C#CC4CC4)cc13)CCCC2` the remaining binding was 100% (binding; competition with immobilised ligand; 1 µM).
For `CN(CCCC(F)(F)F)c1nccc(-c2cnn3ncccc23)n1`, the remaining binding was 100% (binding; 1 µM).
The remaining binding of `CC(=O)Nc1c(C(C)=O)c(=O)n(C)c2nc(-c3ccc(Cl)cc3Cl)c(-c3ccc(Cl)cc3)cc12` is reported as 100% (cell-free assay; competition with immobilised ligand; 1 µM).
For `CN(C)c1ncc(F)c(-c2cnn3ncccc23)n1`, the remaining binding was 87% (binding; 1 µM).
With `O=C(NCC1CCOCC1)c1n[nH]cc1NC(=O)c1c(F)cccc1F` the remaining binding was 88% (binding; competition with immobilised ligand; 1 µM).
`N[C@H]1CCN(c2nccc(-c3cnn4ncccc34)n2)C1` gave a remaining binding of 100% (binding; 1 µM).
`CCS(=O)(=O)c1cc2cc(C[C@](O)(CC(C)(C)c3ccc(F)cc3C(N)=O)C(F)(F)F)[nH]c2cn1` has a remaining binding of 85% (cell-free assay; competition with immobilised ligand; 1 µM).
The remaining binding of `CC1CCCN1c1nccc(-c2cnn3ncccc23)n1` (centres unmarked) is reported as 94% (binding; 1 µM).
`O=C(Nc1ccc(Oc2ccc(F)cc2)cc1)N1CCc2ncccc2[C@H]1c1ccc(F)cc1` has a remaining binding of 100% (cell-free assay; competition with immobilised ligand; 1 µM).
